In one data set the target is N119^3.35A CXCR4 (Homo sapiens, UniProt P61073, N119A). Format: cell-based. As to conditions: for signal as % maximum of the WT signaling levels: N119^3.35A CAM, basal CAM activity roughly 47% of maximum WT response to CXCL12; for functional classification on the N119^3.35A CAM: dose-response without CXCL12, classification at 1 μM by one-way ANOVA vs DMSO.
A further data set concerns HIV-1. To be noted: read-out: HIV-1 IC50, cited from earlier work.
The subject of a further data set is N119^3.35A/S CXCR4 CAMs. To be noted: ref Zhang et al., 2002; cited from earlier work.
In the next data set the test system is HIV-1 IIIB. The experiment in a line: HIV-1 inhibition in TZM-bl reporter cells. It counts as cell-based. As to conditions: read-out: HIV-1 IC50, ± SD. Summed up:
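TZM-bl cells (HeLa-derived; CD4, CCR5, CXCR4; LTR-driven β-galactosidase and luciferase reporters), 5 × 10³ per well, grown 1–2 days at 37°C, 5% CO2. Serially diluted test compound applied 30 min before infection with HIV-1 IIIB at MOI of one. Reporter activity read per well; IC50 from ≥ three independent experiments, standard deviation given.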

The nature of data set [1]: Cytotoxicity, methylene blue, 72 hours. To be noted: human, CEM cells (acute lymphoblastic lymphoma). Format: cell-based.
In another data set the target is human CXCR4 (Homo sapiens, UniProt P61073). To be noted: CXCL12 binding IC50, WT CXCR4, 125I-CXCL12, HEK-293 membranes; ± SD.
Data set [2] can be described thus: Cytotoxicity, methylene blue, 72 hours. It counts as cell-based. To be noted: human, TZM-bl cells.
A further data set deals with N119^3.35S CXCR4 CAM. To be noted: ref Mona et al., 2016; cited from earlier work.

Data on four compounds can be found in publication PMC6736600 (Cell chemical biology, 2019).

Like-named read-outs stand apart in the source and are kept apart here.

Chain of N119^3.35A CXCR4 (P61073 whole entry N119A): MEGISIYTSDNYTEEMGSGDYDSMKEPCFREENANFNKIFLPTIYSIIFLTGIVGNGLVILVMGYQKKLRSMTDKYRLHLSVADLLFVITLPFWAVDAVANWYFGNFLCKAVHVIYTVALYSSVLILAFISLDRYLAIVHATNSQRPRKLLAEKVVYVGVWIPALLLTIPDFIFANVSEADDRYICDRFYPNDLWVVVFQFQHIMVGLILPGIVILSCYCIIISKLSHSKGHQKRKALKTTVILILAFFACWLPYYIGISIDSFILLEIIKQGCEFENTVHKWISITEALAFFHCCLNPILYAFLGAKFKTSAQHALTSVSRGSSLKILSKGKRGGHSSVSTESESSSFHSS
Chain of human CXCR4 (P61073 whole entry): as the sequence (P61073 whole entry N119A) above, with A119N counted along it

On to `c1cc(CN2CCCNCCNCCCNCC2)ccc1CN1CCCNCCNCCCNCC1` [AMD3100], for which, at N119^3.35A CXCR4, the “signal as % maximum of the WT signaling levels” value is listed as ~ 83% and the “functional classification on the N119^3.35A CAM” value is “partial agonism”. Further, the IC50 in the data set with HIV-1 (ref Schols et al., 1997) was 4 to 10 nM. The “functional classification on N119^3.35A/S CAMs” value in the data set with N119^3.35A/S CXCR4 CAMs was “partial agonist”.
With `Cl.c1nc2c(NCc3cn(CCCNCCCNC4CCCCC4)nn3)nc(N3CCNCC3)nc2[nH]1` [CX0298, N-Cyclohexyl-N’-(3-{4-[(2-piperazin-1-yl-9H-purin-6-ylamino)-methyl]-[1,2,3]triazol-1-yl}-propyl)-propane-1,3-diamine hydrochloride salt], the “functional classification on the N119^3.35A CAM” value at N119^3.35A CXCR4 is given as “neutral antagonists”. For the same compound, the IC50 with HIV-1 IIIB was determined as 4.2 ± 0.3 nM; on human CXCR4, 27.8 ± 1.9 nM. Moreover, the half-maximal cytotoxic concentration (CC50) at 72 h in data set [1] and in data set [2] was over 50000 nM each time.
As to `Cl.c1nc2c(NCC3CCC(CNCCCNC4CCCCC4)CC3)nc(N3CCNCC3)nc2[nH]1` (stereo not shown) [Compound B7, N-Cyclohexyl-N’-{4-[(2-piperazin-1-yl-9H-purin-6-ylamino)-methyl]-cyclohexylmethyl}-propane-1,3-diamine hydrochloride salt], the “functional classification on the N119^3.35A CAM” value on N119^3.35A CXCR4 is given as “neutral antagonists”. The IC50 in the data set on HIV-1 IIIB is 2.4 ± 0.4 nM; on human CXCR4, 28 ± 2.7 nM. Moreover, the 50% cytotoxic concentration (CC50) at 72 h in data set [1] and in data set [2] was over 50000 nM in each case.
Turning to `CC1(C)CN2C(CSC(=NC3CCCCC3)NC3CCCCC3)=CSC2=N1` [IT1t, N,N’-dicyclohexylcarbamimidothioic acid (5,6-dihydro-6,6-dimethylimidazo[2,1-b]thiazol-3-yl)methyl ester], the “effect on N119^3.35A signaling levels vs DMSO” value at N119^3.35A CXCR4 (1 μM, p < 0.0001) is on record as “significantly reduced signaling levels”. Besides, at N119^3.35A CXCR4, the “signal as % maximum of the WT signaling levels” value is listed as ~ 25% and the “functional classification on the N119^3.35A CAM” value is “inverse agonism”. The “functional classification on the N119^3.35S CAM” value in the data set on N119^3.35S CXCR4 CAM is given as “inverse agonist”. The IC50 with HIV-1 (ref Thoma et al., 2008) is 40 nM.

The term IC50 denotes the concentration at which inhibition is half-maximal. The CC50 is the concentration giving 50% cytotoxicity. A low value points to harm at low concentration.
